Results: ChEMBL document CHEMBL3853327 (J Med Chem, 2016)

Columns and labels:
[1] = Selectivity index, ratio of CC50 for human mock-infected MT4 cells to EC50 for HIV1 3B harboring reverse transcriptase K103N mutant infected in human MT4 cells; format: toxicity, cell-based; details: MT4 cells (mock-infected for CC50, HIV-1 infected for EC50)
Outline: (§1)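 Selectivity index is CC50/EC50. CC50 is the concentration that reduces OD540 of mock-infected MT-4 cells by 50% in the 5-day MTT assay. EC50 is the 50% protection from virus-induced cytopathicity, measured in parallel on infected wells.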

[2] = tested on: Human immunodeficiency virus 1; experiment: Antiviral activity against wild type HIV1 3B harboring reverse transcriptase infected in human MT4 cells assessed as protection against virus induced cytotoxicity after 5 days by MTT assay; format: functional, cell-based; details: Human immunodeficiency virus 1, 3B, MT4, 120 h
Outline: (§2)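 MTT cytopathicity assay in MT-4 cells (6 × 10^5 cells/mL). Compounds serially diluted 5-fold in triplicate wells, run in parallel on infected and mock-infected cells. Virus added at 100−300 CCID50 per well. Viability read spectrophotometrically at 540 and 690 nm after 5 days, using the median OD of three wells.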

[3] = tested on: Human immunodeficiency virus 1; experiment: Antiviral activity against HIV1 3B harboring reverse transcriptase Y181C mutant infected in human MT4 cells assessed as protection against virus induced cytotoxicity after 5 days by MTT assay; format: functional, cell-based; details: Human immunodeficiency virus 1, 3B, MT4, 120 h; outline: as §2
[4] = Selectivity index, ratio of CC50 for human mock-infected MT4 cells to EC50 for HIV1 3B harboring reverse transcriptase Y181C mutant infected in human MT4 cells; format: toxicity, cell-based; details: MT4 cells (mock-infected for CC50, HIV-1 infected for EC50); outline: as §1
[5] = tested on: Human immunodeficiency virus 1; experiment: Potency index, ratio of ETV EC50 to compound EC50 for HIV1 3B harboring reverse transcriptase YI88L mutant infected in human MT4 cells; format: functional
[6] = tested on: Human immunodeficiency virus 1; experiment: Potency index, ratio of ETV EC50 to compound EC50 for HIV1 3B harboring reverse transcriptase F227L/V106A double mutant infected in human MT4 cells; format: functional
[7] = tested on: Human immunodeficiency virus 1; experiment: Potency index, ratio of ETV EC50 to compound EC50 for HIV1 3B harboring reverse transcriptase L100I mutant infected in human MT4 cells; format: functional
[8] = tested on: Human immunodeficiency virus 1; experiment: Fold resistance, ratio of EC50 for HIV1 3B harboring reverse transcriptase Y181C mutant infected in human MT4 cells to EC50 for wild type HIV1 3B harboring reverse transcriptase infected in human MT4 cells; format: functional
Outline: (§3)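 Fold resistance is the EC50 against the mutant HIV-1 strain divided by the EC50 against WT IIIB. Both EC50s come from the MT-4 MTT cytoprotection assay (5-day read, 100−300 CCID50 inoculum).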

[9] = tested on: Human immunodeficiency virus 1; experiment: Fold resistance, ratio of EC50 for HIV1 3B harboring reverse transcriptase E138K mutant infected in human MT4 cells to EC50 for wild type HIV1 3B harboring reverse transcriptase infected in human MT4 cells; format: functional; outline: as §3
[10] = tested on: Human immunodeficiency virus 1; experiment: Fold resistance, ratio of EC50 for HIV1 3B harboring reverse transcriptase F227L/V106A double mutant infected in human MT4 cells to EC50 for wild type HIV1 3B harboring reverse transcriptase infected in human MT4 cells; format: functional; outline: as §3
[11] = tested on: Human immunodeficiency virus 1; experiment: Fold resistance, ratio of IC50 for recombinant HIV1 reverse transcriptase K103N/Y181C double mutant to IC50 for wild type HIV1 reverse transcriptase
Outline: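 Ratio of mutant to WT IC50. Recombinant WT and K103N/Y181C RT were assayed with a kit: template plus DIG-dUTP, biotin-dUTP and dTTP, with or without inhibitor, 1 h at 37 °C. Product was captured on streptavidin, detected with anti-DIG-POD and ABTS, and read at 405 nm. IC50 is the concentration inhibiting biotin-dUTP incorporation by 50%.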

[12] = AUC (0 to t) in Sprague-Dawley rat plasma at 8 mg/kg administered through oral gavage measured at 5 mins to 24 hrs post dosing by LC/MS analysis; format: ADME, organism-based; design: dose 8 mg/kg, time 0.083-24 hr, route oral
Outline: (§4)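 Male Sprague-Dawley rats, ten randomly split into two groups (n = 5), single gavage dose of 8 or 16 mg·kg−1 in PEG 400/normal saline (70/30, V/V). Jugular sinus blood into heparinized tubes at 5 min to 24 h; plasma separated at 2200g for 8 min, stored −20 °C. Methanol precipitation with internal standard, LC-MS quantitation against plasma standard curves. Parameters reported as mean ± SD.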

[13] = AUC (0 to infinity) in Sprague-Dawley rat plasma at 8 mg/kg administered through oral gavage measured at 5 mins to 24 hrs post dosing by LC/MS analysis; format: ADME, organism-based; design: dose 8 mg/kg, route oral, time infinity; details: in vivo; outline: as §4
[14] = AUMC (0 to t) in Sprague-Dawley rat plasma at 8 mg/kg administered through oral gavage measured at 5 mins to 24 hrs post dosing by LC/MS analysis; format: ADME, organism-based; details: in vivo; outline: as §4
[15] = MRT (0 to t) in Sprague-Dawley rat plasma at 8 mg/kg administered through oral gavage measured at 5 mins to 24 hrs post dosing by LC/MS analysis; format: ADME, organism-based; outline: as §4
[16] = VRT (0 to t) in Sprague-Dawley rat plasma at 8 mg/kg administered through oral gavage measured at 5 mins to 24 hrs post dosing by LC/MS analysis; format: ADME, organism-based; details: in vivo; outline: as §4
[17] = AUC (0 to t) in Sprague-Dawley rat plasma at 16 mg/kg administered through oral gavage measured at 5 mins to 24 hrs post dosing by LC/MS analysis; format: ADME, organism-based; design: time lower 0.083 hr, dose 16 mg/kg, time upper 24 hr, route oral; outline: as §4
[18] = AUMC (0 to infinity) in Sprague-Dawley rat plasma at 16 mg/kg administered through oral gavage measured at 5 mins to 24 hrs post dosing by LC/MS analysis; format: ADME, organism-based; details: in vivo; outline: as §4
[19] = MRT (0 to infinity) in Sprague-Dawley rat plasma at 16 mg/kg administered through oral gavage measured at 5 mins to 24 hrs post dosing by LC/MS analysis; format: ADME, organism-based; outline: as §4
[20] = VRT (0 to infinity) in Sprague-Dawley rat plasma at 16 mg/kg administered through oral gavage measured at 5 mins to 24 hrs post dosing by LC/MS analysis; format: ADME, organism-based; details: in vivo; outline: as §4
[21] = Apparent half life in Sprague-Dawley rat plasma at 16 mg/kg administered through oral gavage measured at 5 mins to 24 hrs post dosing by LC/MS analysis; format: ADME, organism-based; details: in vivo; outline: as §4
[22] = Tmax in Sprague-Dawley rat plasma at 16 mg/kg administered through oral gavage measured at 5 mins to 24 hrs post dosing by LC/MS analysis; format: ADME, organism-based; details: in vivo; outline: as §4
[23] = Apparent volume of distribution during terminal phase in Sprague-Dawley rat plasma at 16 mg/kg administered through oral gavage measured at 5 mins to 24 hrs post dosing by LC/MS analysis; format: ADME, organism-based; details: read-out: Vz/F; outline: as §4
[24] = Cmax in Sprague-Dawley rat plasma at 16 mg/kg administered through oral gavage measured at 5 mins to 24 hrs post dosing by LC/MS analysis; format: ADME, organism-based; design: dose 16 mg/kg, route oral; details: in vivo; outline: as §4
[25] = tested on: Mus musculus; experiment: Acute toxicity in Kunming mouse assessed as mortality at 2000 mg/kg, ig after 1 week; format: organism-based; details: in vivo, po, 168 h
Outline: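 Kunming mice (18−22 g), fasted 12 h, then given a single intragastric dose suspended in PEG-400 (100 or 200 mg·mL−1 for 1000 or 2000 mg·kg−1). Six mice per dose group, half male and half female. Deaths and body-weight gain followed for 1 week.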

Cc1cc(C#N)cc(C)c1Oc1nc(NC2CCN(Cc3ccc(S(N)(=O)=O)cc3)CC2)nc2ccsc12
selectivity ratio [1]: > 67400
EC50 [2]: 1.4 nM
EC50 [3]: 3.2 nM
selectivity ratio [4]: > 78100
Ratio EC50 [5]: 7
Ratio EC50 [6]: 7
Ratio EC50 [7]: 1.6
Ratio EC50 [8]: <3
Ratio EC50 [9]: <3
Ratio EC50 [10]: <3
Ratio IC50 [11]: 1.2
AUC(0-t) [12]: 1680 ng·h/mL
AUC [13]: 1720.9 ng·h/mL
AUMCt [14]: 5690.8 ug/L.hr
MRT last [15]: 3.44 h
VRT(t) [16]: 7.78 hr2
AUC(0-t) [17]: 1670 ng·h/mL
AUMC [18]: 7215.795 ug/L.hr
MRT inf [19]: 4.16 h
VRT [20]: 25.29 hr2
t1/2(app) [21]: 3.6 h
Tmax [22]: 0.8 h
Vd/F [23]: 50.1 L/kg
Cmax [24]: 472 ng/mL
Activity [25]: Non-Toxic
